Assay results: ChEMBL document CHEMBL1153554, “Mechanisms by which the G333D mutation in human immunodeficiency virus type 1 Reverse transcriptase facilitates dual resistance to zidovudine and lamivudine” (Antimicrob Agents Chemother, 2008)
Activity calls are given as the source filed them. No cut-off for these calls is given here.

Experiments:
[1] = test system: Human immunodeficiency virus 1; assay: Binding affinity to HIV1 LAI reverse transcriptase M41L/L210W/T215Y/M184V/G333D mutant assessed as ATP-mediated excision of zidovudine-monophosphate from chain terminated RNA/DNA template/primer duplex
Summary of the method: (§1)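 The AZT-MP-terminated ³²P-P20 primer was annealed to a 35-nt RNA template (T35). 200 nM active-site RT with 20 nM T/P in 50 mM Tris-HCl pH 8.0, 50 mM KCl. Started with 3.0 mM ATP and 10 mM MgCl₂. Timed aliquots were quenched and separated on denaturing urea-PAGE, then phosphorimaged.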

[2] = molecular target: Human immunodeficiency virus type 1 reverse transcriptase (Human immunodeficiency virus 1) (UniProt Q72547); assay: Binding affinity to 200 nM wild type HIV1 LAI reverse transcriptase assessed as ATP-mediated excision of zidovudine-monophosphate from chain terminated DNA/DNA template/primer duplex at 100 uM
Summary of the method: (§2)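 Primer P20 (5′-³²P) on DNA template T57 was chain-terminated with WT RT and 100 μM AZT-TP (30 min, 37°C), gel-purified and reannealed. 200 nM active-site RT with 20 nM terminated T/P in 50 mM Tris-HCl pH 8.0, 50 mM KCl. Started with 3.0 mM ATP, 10 mM MgCl₂, 1 μM TTP and 5 μM ddCTP. Timed aliquots were run on 7 M urea-16% PAGE and phosphorimaged.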

[3] = test system: Human immunodeficiency virus type 1 reverse transcriptase (Human immunodeficiency virus 1), Q72547 [M184V]; assay: Binding affinity to 200 nM HIV1 LAI reverse transcriptase M184V mutant assessed as ATP-mediated excision of zidovudine-monophosphate from chain terminated DNA/DNA template/primer duplex at 100 uM; summary of the method: as §2
[4] = test system: Human immunodeficiency virus type 1 reverse transcriptase (Human immunodeficiency virus 1), Q72547 [M41L,L210W,T215Y]; assay: Binding affinity to 200 nM HIV1 LAI reverse transcriptase M41L/L210W/T215Y mutant assessed as ATP-mediated excision of zidovudine-monophosphate from chain terminated DNA/DNA template/primer duplex at 100 uM; summary of the method: as §2
[5] = test system: Human immunodeficiency virus type 1 reverse transcriptase (Human immunodeficiency virus 1), Q72547 [M41L,L210W,T215Y,M184V]; assay: Binding affinity to 200 nM HIV1 LAI reverse transcriptase M41L/L210W/T215Y/M184V mutant assessed as ATP-mediated excision of zidovudine-monophosphate from chain terminated DNA/DNA template/primer duplex at 100 uM; summary of the method: as §2
[6] = test system: Human immunodeficiency virus 1; assay: Binding affinity to 200 nM HIV1 LAI reverse transcriptase M41L/L210W/T215Y/M184V/G333D mutant assessed as ATP-mediated excision of zidovudine-monophosphate from chain terminated DNA/DNA template/primer duplex at 100 uM; summary of the method: as §2
[7] = test system: Human immunodeficiency virus 1; assay: (§3) Selectivity ratio of Kd for excision of zidovudine-monophosphate from chain terminated DNA/DNA template/primer duplex in 200 nM HIV1 LAI reverse transcriptase M41L/L210W/T215Y mutant to Kd for excision of zidovudine-monophosphate from chain terminated DNA/DNA template/primer duplex in 200 nM wild type HIV1 LAI reverse transcriptase by gel shift mobility assay
[8] = test system: Human immunodeficiency virus 1; assay: as §3, with “200 nM HIV1 LAI” for “200 nM wild type HIV1 LAI”, “reverse transcriptase M184V mutant by gel” for “reverse transcriptase by gel”
[9] = molecular target: T1, Human immunodeficiency virus type 1 reverse transcriptase (Human immunodeficiency virus 1, UniProt Q72547); assay: Binding affinity to wild type HIV1 LAI reverse transcriptase assessed as ATP-mediated excision of zidovudine-monophosphate terminated DNA/DNA template/primer duplex chain at 100 uM by gel shift mobility assay
Summary of the method: (§4)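 Native 4% PAGE in Tris-acetate pH 8.0 with 1 mM EDTA, 30 min at 100 V, room temperature. The shifted band was taken as a 1:1 RT-T/P complex to give Kd. Mean ± SD of three experiments.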

[10] = molecular target: T2, Human immunodeficiency virus type 1 reverse transcriptase (Human immunodeficiency virus 1, UniProt Q72547, M184V); assay: Binding affinity to HIV1 LAI reverse transcriptase M184V mutant assessed as ATP-mediated excision of zidovudine-monophosphate terminated DNA/DNA template/primer duplex chain at 100 uM by gel shift mobility assay; summary of the method: as §4
[11] = molecular target: T3, Human immunodeficiency virus type 1 reverse transcriptase (Human immunodeficiency virus 1, UniProt Q72547, L210W/M41L/T215Y); assay: Binding affinity to HIV1 LAI reverse transcriptase M41L/L210W/T215Y mutant assessed as ATP-mediated excision of zidovudine-monophosphate terminated DNA/DNA template/primer duplex chain at 100 uM by gel shift mobility assay; summary of the method: as §4
[12] = molecular target: T4, Human immunodeficiency virus type 1 reverse transcriptase (Human immunodeficiency virus 1, UniProt Q72547, L210W/M184V/M41L/T215Y); assay: Binding affinity to HIV1 LAI reverse transcriptase M41L/L210W/T215Y/M184V mutant assessed as ATP-mediated excision of zidovudine-monophosphate terminated DNA/DNA template/primer duplex chain at 100 uM by gel shift mobility assay; summary of the method: as §4
[13] = Binding affinity to HIV1 LAI reverse transcriptase M41L/L210W/T215Y/M184V/G333D mutant assessed as ATP-mediated excision of zidovudine-monophosphate terminated DNA/DNA template/primer duplex chain at 100 uM by gel shift mobility assay; design: species or system Human immunodeficiency virus 1; summary of the method: as §4
[14] = test system: Human immunodeficiency virus 1; assay: as §3, with “zidovudine-monophosphate” for “zidovudine-monophosphate from chain”, “duplex chain” for “duplex”, “in” for “in 200 nM”, “M184V” for “M41L/L210W/T215Y”
[15] = test system: Human immunodeficiency virus 1; assay: as §3, with “zidovudine-monophosphate” for “zidovudine-monophosphate from chain”, “duplex chain” for “duplex”, “in” for “in 200 nM”
[16] = test system: Human immunodeficiency virus 1; assay: as §3, with “zidovudine-monophosphate” for “zidovudine-monophosphate from chain”, “duplex chain” for “duplex”, “in” for “in 200 nM”, “M41L/L210W/T215Y/M184V” for “M41L/L210W/T215Y”
[17] = test system: Human immunodeficiency virus 1; assay: as §3, with “zidovudine-monophosphate” for “zidovudine-monophosphate from chain”, “duplex chain” for “duplex”, “in” for “in 200 nM”, “M41L/L210W/T215Y/M184V/G333D” for “M41L/L210W/T215Y”
[18] = molecular target: Human immunodeficiency virus type 1 reverse transcriptase (Human immunodeficiency virus 1, UniProt Q72547, K65R/L210W/M41L/T215Y); assay: Binding affinity to HIV1 LAI reverse transcriptase M41L/L210W/T215Y/K65R mutant assessed as ATP-mediated excision of zidovudine-monophosphate terminated DNA/DNA template/primer duplex chain at 100 uM by gel shift mobility assay; summary of the method: as §4
[19] = Binding affinity to HIV1 LAI reverse transcriptase M41L/L210W/T215Y/K65R/G333D mutant assessed as ATP-mediated excision of zidovudine-monophosphate terminated DNA/DNA template/primer duplex chain at 100 uM by gel shift mobility assay; design: species or system Human immunodeficiency virus 1; summary of the method: as §4
[20] = test system: Human immunodeficiency virus 1; assay: as §3, with “zidovudine-monophosphate” for “zidovudine-monophosphate from chain”, “duplex chain” for “duplex”, “in” for “in 200 nM”, “M41L/L210W/T215Y/K65R” for “M41L/L210W/T215Y”
[21] = test system: Human immunodeficiency virus 1; assay: as §3, with “in” for “in 200 nM”, “M41L/L210W/T215Y/K65R/G333D” for “M41L/L210W/T215Y”
[22] = molecular target: Human immunodeficiency virus type 1 reverse transcriptase (Human immunodeficiency virus 1) (UniProt Q72547); assay: Binding affinity to wild type HIV1 LAI reverse transcriptase assessed as ATP-mediated excision of zidovudine-monophosphate from chain terminated RNA/DNA template/primer duplex; summary of the method: as §1
[23] = test system: Human immunodeficiency virus type 1 reverse transcriptase (Human immunodeficiency virus 1), Q72547 [M184V]; assay: Binding affinity to HIV1 LAI reverse transcriptase M184V mutant assessed as ATP-mediated excision of zidovudine-monophosphate from chain terminated RNA/DNA template/primer duplex at 100 uM; summary of the method: as §1
[24] = test system: Human immunodeficiency virus type 1 reverse transcriptase (Human immunodeficiency virus 1), Q72547 [M41L,L210W,T215Y]; assay: Binding affinity to HIV1 LAI reverse transcriptase M41L/L210W/T215Y mutant assessed as ATP-mediated excision of zidovudine-monophosphate from chain terminated RNA/DNA template/primer duplex; summary of the method: as §1
[25] = test system: Human immunodeficiency virus type 1 reverse transcriptase (Human immunodeficiency virus 1), Q72547 [M41L,L210W,T215Y,M184V]; assay: Binding affinity to HIV1 LAI reverse transcriptase M41L/L210W/T215Y/M184V mutant assessed as ATP-mediated excision of zidovudine-monophosphate from chain terminated RNA/DNA template/primer duplex; summary of the method: as §1
[26] = molecular target: Human immunodeficiency virus type 1 reverse transcriptase (Human immunodeficiency virus 1) (UniProt Q72547); assay: Ratio of Kpol to Kd for wild type HIV1 LAI reverse transcriptase
Summary of the method: (§5)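 Pre-steady-state rapid quench: 400 nM active-site RT and 40 nM ³²P-P20/T57 DNA T/P were preincubated in 50 mM Tris-HCl pH 7.5, 50 mM KCl, then mixed with nucleotide in the same buffer containing 20 mM MgCl₂. Quenched with 0.3 M EDTA from 10 ms to 30 min, run on urea-PAGE. kobs came from single-exponential fits; kpol and Kd came from a hyperbolic fit versus nucleotide concentration.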

[27] = test system: Human immunodeficiency virus type 1 reverse transcriptase (Human immunodeficiency virus 1), Q72547 [M184V]; assay: Ratio of Kpol to Kd for HIV1 LAI reverse transcriptase M184V mutant; summary of the method: as §5
[28] = test system: Human immunodeficiency virus type 1 reverse transcriptase (Human immunodeficiency virus 1), Q72547 [M41L,L210W,T215Y]; assay: Ratio of Kpol to Kd for HIV1 LAI reverse transcriptase M41L/L210W/T215Y mutant; summary of the method: as §5
[29] = test system: Human immunodeficiency virus type 1 reverse transcriptase (Human immunodeficiency virus 1), Q72547 [M41L,L210W,T215Y,M184V]; assay: Ratio of Kpol to Kd for HIV1 LAI reverse transcriptase M41L/L210W/T215Y/M184V mutant; summary of the method: as §5
[30] = test system: Human immunodeficiency virus 1; assay: Ratio of Kpol to Kd for HIV1 LAI reverse transcriptase M41L/L210W/T215Y/M184V/G333D mutant; summary of the method: as §5
[31] = molecular target: T1, Human immunodeficiency virus type 1 reverse transcriptase; assay: Binding affinity to wild type HIV1 LAI reverse transcriptase
Summary of the method: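 Bacterially expressed, purified RT, corrected for active-site concentration, preincubated at 400 nM with 40 nM 5′-³²P-labelled 20-nt DNA primer annealed to a 57-nt DNA template in 50 mM Tris-HCl pH 7.5, 50 mM KCl. It was then rapid-quench mixed 1:1 with nucleotide in the same buffer plus 20 mM MgCl₂. EDTA quench at 10 ms–30 min; urea-PAGE. k_obs fitted single-exponential; K_d from hyperbolic k_obs-versus-concentration fit.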

[32] = molecular target: T2, Human immunodeficiency virus type 1 reverse transcriptase; assay: Binding affinity to HIV1 LAI reverse transcriptase M184V mutant
[33] = molecular target: T3, Human immunodeficiency virus type 1 reverse transcriptase; assay: Binding affinity to HIV1 LAI reverse transcriptase M41L/L210W/T215Y mutant
[34] = molecular target: T4, Human immunodeficiency virus type 1 reverse transcriptase; assay: Binding affinity to HIV1 LAI reverse transcriptase M41L/L210W/T215Y/M184V mutant
[35] = Binding affinity to HIV1 LAI reverse transcriptase M41L/L210W/T215Y/M184V/G333D mutant; design: species or system Human immunodeficiency virus 1

Compound: Cc1cn([C@H]2C[C@H](N=[N+]=[N-])[C@@H](COP(=O)(O)O)O2)c(=O)[nH]c1=O [AZIDOTHYMIDINE MONOPHOSPHATE]
- Activity [1]: Active
- Activity [2]: Active
- Activity [3]: Active
- Activity [4]: Active
- Activity [5]: Active
- Activity [6]: Active
- fold change (FC) [7]: 4
- fold change (FC) [8]: 4
- Kd [9]: 19.8 nM
- Kd [10]: 76.9 nM
- Kd [11]: 18.8 nM
- Kd [12]: 98.4 nM
- Kd [13]: 46.2 nM
- Ratio [14]: 3.8
- Ratio [15]: 1
- Ratio [16]: 5
- Ratio [17]: 2.3
- Kd [18]: 20.5 nM
- Kd [19]: 22.3 nM
- Ratio [20]: 1
- Ratio [21]: 1.1
- Activity [22]: inactive
- Activity [23]: inactive
- Activity [24]: Active
- Activity [25]: Active

Compound: Nc1ccn([C@H]2C[C@H](O)[C@@H](COP(=O)(O)OP(=O)(O)OP(=O)(O)O)O2)c(=O)n1 [DEOXYCYTIDINE TRIPHOSPHATE]
- Ratio [26]: 1.07
- Ratio [27]: 0.53
- Ratio [28]: 1.06
- Ratio [29]: 0.44
- Ratio [30]: 0.58
- Kd [31]: 1140 nM
- Kd [32]: 2490 nM
- Kd [33]: 1230 nM
- Kd [34]: 2990 nM
- Kd [35]: 2510 nM

Compound: Cc1cn([C@H]2C[C@H](O)[C@@H](COP(=O)(O)OP(=O)(O)OP(=O)(O)O)O2)c(=O)[nH]c1=O [DEOXYTHYMIDINE_TRIPHOSPHATE]
- Kd [31]: 2080 nM
- Kd [32]: 2850 nM
- Kd [33]: 1200 nM
- Kd [34]: 2650 nM
- Kd [35]: 2900 nM
